The record followed here is ChEMBL document CHEMBL1153766, “Regioselective reaction: synthesis and pharmacological study of Mannich bases containing ibuprofen moiety” (2009).

Experiment [1] relates to Rattus norvegicus. Kind of experiment: Antiinflammatory activity against Wistar albino rat assessed as inhibition of carrageenan-induced paw edema at 20 mg/kg, po administered 30 mins prior to carrageenan challenge measured after 2.5 hrs. It counts as functional. In a few lines:
(§1)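 Carrageenan paw oedema in Wistar albino rats (Winter method). Compounds given orally at 20 mg/kg as a suspension in 1% carboxymethyl cellulose, 30 min before 0.1 mL of 1% w/v carrageenan injected into the plantar region of the paw. Paw volume measured by plethysmography at 30, 60, 90, 120, 150 and 180 min. Inhibition calculated relative to vehicle controls. Mean ± SEM.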
For orientation: In the carrageenan paw model, swelling and tenderness develop within hours.

The subject of another experiment is Staphylococcus aureus. Kind of experiment: Antimicrobial activity against Staphylococcus aureus at 1000 ug after 24 to 48 hrs by well diffusion method. Format: functional, organism-based. In a few lines:
(§2)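 Agar well diffusion against Staphylococcus aureus, Escherichia coli and Aspergillus. Compounds dissolved in DMF (10 mg in 10 mL), and the solution placed into wells cut with a borer. Plates incubated at 37 °C for 24–48 h, then inspected.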
In general terms: In agar diffusion tests the substance spreads into inoculated agar from a disc or well.

In experiment [2] the test system is Rattus norvegicus. Kind of experiment: Antiinflammatory activity against Wistar albino rat assessed as inhibition of carrageenan-induced paw edema at 20 mg/kg, po administered 30 mins prior to carrageenan challenge measured after 0.5 hrs. Format: functional. In a few lines: as §1
Experiment [3] deals with Rattus norvegicus. Kind of experiment: Antiinflammatory activity against Wistar albino rat assessed as inhibition of carrageenan-induced paw edema at 20 mg/kg, po administered 30 mins prior to carrageenan challenge measured after 3 hrs. It counts as functional. In a few lines: as §1
Experiment [4] deals with Rattus norvegicus. The experiment can be described thus: Antiinflammatory activity against Wistar albino rat assessed as inhibition of carrageenan-induced paw edema at 20 mg/kg, po administered 30 mins prior to carrageenan challenge measured after 1.5 hrs. Format: functional. Summed up: as §1
Another experiment concerns Escherichia coli. The experiment can be described thus: Antimicrobial activity against Escherichia coli at 1000 ug after 24 to 48 hrs by well diffusion method. Format: functional, organism-based. Summed up: as §2
For experiment [5], the system named is Rattus norvegicus. Kind of experiment: Antiinflammatory activity against Wistar albino rat assessed as inhibition of carrageenan-induced paw edema at 20 mg/kg, po administered 30 mins prior to carrageenan challenge measured after 1 hrs. It counts as functional. Summed up: as §1
A further experiment relates to Mus musculus. The experiment can be described thus: Analgesic activity against Swiss albino mouse assessed as increase in paw licking or jump response at 10 mg/kg, po after 1.5 hrs by hot plate method. Format: functional. Summed up:
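Hot-plate test in Swiss albino mice, 6 per group. Compounds given orally by gavage as a suspension in 1% carboxymethyl cellulose, 10 mg/kg. Animals placed on a plate held at 55 ± 1 °C, with paw licking or jumping as the end point. Reaction time recorded at 30, 60 and 90 min after dosing. Percentage increase in reaction time calculated using the maximum tolerated reaction time. Mean ± SEM.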
(Hot-plate and tail-flick tests time the reaction to a heat stimulus.)

The next experiment has as its system Aspergillus. The experiment can be described thus: Antimicrobial activity against Aspergillus at 1000 ug after 24 to 48 hrs by well diffusion method. It counts as functional, organism-based. Summed up:
as §2

Experiment [6] concerns Rattus norvegicus. The experiment can be described thus: Antiinflammatory activity against Wistar albino rat assessed as inhibition of carrageenan-induced paw edema at 20 mg/kg, po administered 30 mins prior to carrageenan challenge measured after 2 hrs. It counts as functional. Summed up: as §1

Active and inactive are the calls of the source. The rule behind the calls is not given here.

Consider `CC(C)Cc1ccc(C(C)c2nn(CN3CCOCC3)c(=S)n2/N=C/c2ccc(Cl)cc2)cc1` (centres undefined), for which the inhibition in vivo at 20 mg/kg is 73% with Rattus norvegicus [1]; 90% in the experiment with Rattus norvegicus [2]; 74% in the experiment on Rattus norvegicus [3]; 61% with Rattus norvegicus [4]; 42% with Rattus norvegicus [5]; 61% with Rattus norvegicus [6]. Further, the result in the experiment with Staphylococcus aureus, with Escherichia coli and in the experiment on Aspergillus was inactive. Further, in the experiment on Mus musculus, the Activity was determined as 76.49%.

Regarding `CC(C)Cc1ccc(C(C)C(=O)O)cc1` (centres undefined) [IBUPROFEN], the inhibition in vivo at 20 mg/kg amounted to 39% with Rattus norvegicus [1]; 20% in the experiment on Rattus norvegicus [2]; 42% in the experiment with Rattus norvegicus [3]; 25% with Rattus norvegicus [4]; 18% in the experiment on Rattus norvegicus [5]; 36% in the experiment with Rattus norvegicus [6].

With `CC(C)Cc1ccc(C(C)c2nn(CN3CCOCC3)c(=S)n2/N=C/c2ccc([N+](=O)[O-])cc2)cc1` (centres undefined), the inhibition in vivo at 20 mg/kg in the experiment on Rattus norvegicus [1] was found to be 71%; in the experiment with Rattus norvegicus [2] it was 12%; with Rattus norvegicus [3], 73%; in the experiment with Rattus norvegicus [4] it was 65%; in the experiment on Rattus norvegicus [5] it was 52%; with Rattus norvegicus [6], 54%. Moreover, the outcome in the experiment with Staphylococcus aureus, with Escherichia coli and in the experiment on Aspergillus was inactive. The Activity in the experiment with Mus musculus came to 79.6%.

For `CC(C)Cc1ccc(C(C)c2nn(CN3CCN(C)CC3)c(=S)n2/N=C/c2ccc([N+](=O)[O-])cc2)cc1` (centres undefined), the inhibition in vivo at 20 mg/kg was determined as 75% with Rattus norvegicus [1]; 38% in the experiment with Rattus norvegicus [2]; 74% in the experiment with Rattus norvegicus [3]; 82% in the experiment on Rattus norvegicus [4]; 70% with Rattus norvegicus [5]; 68% with Rattus norvegicus [6]. For the same molecule, the outcome with Staphylococcus aureus, in the experiment on Escherichia coli and with Aspergillus was inactive. For the same molecule, the Activity in the experiment on Mus musculus was determined as 70.75%.

For `CC(C)Cc1ccc(C(C)c2nnc(S)n2N)cc1` (centres undefined), the inhibition in vivo at 20 mg/kg in the experiment with Rattus norvegicus [1] was found to be 50%; in the experiment with Rattus norvegicus [2], 30%; with Rattus norvegicus [3] it was 56%; in the experiment on Rattus norvegicus [4], 46%; in the experiment with Rattus norvegicus [5], 32%; in the experiment with Rattus norvegicus [6], 45%. The outcome in the experiment on Staphylococcus aureus, with Escherichia coli and with Aspergillus was inactive.

As for `Cc1ccc(/C=N/n2c(C(C)c3ccc(CC(C)C)cc3)nn(CN3CCOCC3)c2=S)cc1` (centres undefined), the inhibition in vivo at 20 mg/kg in the experiment with Rattus norvegicus [1] is 67%; in the experiment with Rattus norvegicus [2], 0%; with Rattus norvegicus [3] it was 68%; with Rattus norvegicus [4], 64%; with Rattus norvegicus [5] it was 23%; in the experiment with Rattus norvegicus [6], 60%. Also, the outcome with Staphylococcus aureus, in the experiment with Escherichia coli and with Aspergillus was inactive. Also, in the experiment on Mus musculus, the Activity worked out at 64.32%.

On to `CC(C)Cc1ccc(C(C)c2nnc(S)n2/N=C/c2ccc(Br)cc2)cc1` (centres undefined), for which the inhibition in vivo at 20 mg/kg was 70% in the experiment with Rattus norvegicus [1]; 0% with Rattus norvegicus [2]; 72% in the experiment with Rattus norvegicus [3]; 65% in the experiment with Rattus norvegicus [4]; 16% in the experiment with Rattus norvegicus [5]; 60% in the experiment with Rattus norvegicus [6]. Besides, the outcome in the experiment with Staphylococcus aureus, with Escherichia coli and in the experiment on Aspergillus was inactive.

As to `CC(C)Cc1ccc(C(C)c2nnc(S)n2/N=C/c2ccc(Cl)cc2)cc1` (centres undefined), the inhibition in vivo at 20 mg/kg amounted to 62% in the experiment with Rattus norvegicus [1]; 62% in the experiment with Rattus norvegicus [2]; 64% in the experiment with Rattus norvegicus [3]; 52% in the experiment with Rattus norvegicus [4]; 49% in the experiment with Rattus norvegicus [5]; 57% with Rattus norvegicus [6]. The outcome in the experiment with Staphylococcus aureus, in the experiment on Escherichia coli and in the experiment on Aspergillus was inactive.

With `CC(C)Cc1ccc(C(C)c2nn(CN(c3ccccc3)c3ccccc3)c(=S)n2/N=C/c2ccc(Br)cc2)cc1` (centres undefined), the inhibition in vivo at 20 mg/kg in the experiment on Rattus norvegicus [1] came to 57%; in the experiment with Rattus norvegicus [2] it was 9%; with Rattus norvegicus [3], 57%; with Rattus norvegicus [4], 38%; in the experiment on Rattus norvegicus [5] it was 10%; in the experiment on Rattus norvegicus [6], 38%. For the same molecule, the result in the experiment on Staphylococcus aureus, in the experiment with Escherichia coli and in the experiment with Aspergillus was inactive.

As to `O=C(O)Cc1ccccc1Nc1c(Cl)cccc1Cl` [DICLOFENAC], the inhibition in vivo at 20 mg/kg in the experiment with Rattus norvegicus [1] came to 69%; in the experiment with Rattus norvegicus [2], 83%; in the experiment with Rattus norvegicus [3], 65%; in the experiment on Rattus norvegicus [4] it was 70%; in the experiment with Rattus norvegicus [5], 59%; with Rattus norvegicus [6], 87%. Besides, in the experiment with Mus musculus, the Activity was 79.24%.

The term inhibition in vivo denotes the percentage by which the read-out fell short of the control.
